Source: PubChem BioAssay
TRPC4 inh = TRPC4 (mouse) channel inhibition; Q9QUQ5; HEK293 TRPC4beta/mu-opioid, DAMGO-evoked Fluo4 calcium flux; stronger effect = lower value; B-score at 10 µM; 300,000 tested, 0.39% active; AID 2247;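 active = B-score over 3 SD under the library average, no early fluorescence shift, positive overall ratio signal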
Target sequence (Q9QUQ5 whole entry, looked up): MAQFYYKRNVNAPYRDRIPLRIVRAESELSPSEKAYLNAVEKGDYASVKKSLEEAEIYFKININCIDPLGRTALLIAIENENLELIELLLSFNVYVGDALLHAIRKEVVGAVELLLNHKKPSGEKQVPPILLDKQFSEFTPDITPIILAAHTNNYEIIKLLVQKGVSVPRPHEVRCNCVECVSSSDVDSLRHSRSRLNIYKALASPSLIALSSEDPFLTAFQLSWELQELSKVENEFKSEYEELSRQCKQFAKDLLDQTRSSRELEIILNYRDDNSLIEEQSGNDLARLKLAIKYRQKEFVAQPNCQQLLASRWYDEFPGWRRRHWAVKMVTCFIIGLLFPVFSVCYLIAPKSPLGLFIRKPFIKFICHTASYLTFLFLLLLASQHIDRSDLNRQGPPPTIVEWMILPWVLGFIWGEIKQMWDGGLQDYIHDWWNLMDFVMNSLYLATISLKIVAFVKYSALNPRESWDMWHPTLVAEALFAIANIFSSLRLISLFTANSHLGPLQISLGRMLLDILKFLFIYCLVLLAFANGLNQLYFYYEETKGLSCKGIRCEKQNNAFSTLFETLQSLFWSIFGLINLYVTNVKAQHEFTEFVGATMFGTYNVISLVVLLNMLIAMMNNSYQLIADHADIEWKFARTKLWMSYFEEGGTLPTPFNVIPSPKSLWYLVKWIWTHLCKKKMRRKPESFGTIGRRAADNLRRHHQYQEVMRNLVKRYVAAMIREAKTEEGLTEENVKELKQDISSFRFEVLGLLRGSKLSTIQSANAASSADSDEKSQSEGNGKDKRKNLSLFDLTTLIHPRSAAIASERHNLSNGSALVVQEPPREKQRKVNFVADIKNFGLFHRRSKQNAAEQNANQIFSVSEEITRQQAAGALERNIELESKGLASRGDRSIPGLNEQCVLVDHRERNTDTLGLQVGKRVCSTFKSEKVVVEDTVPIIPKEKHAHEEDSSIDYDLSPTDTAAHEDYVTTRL
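Assay system: TRPC4beta/mu-opioid receptor HEK293 cell line; compound dosing: single concentration per test compound; detection: Fluo4 Ca2+ flux fluorescence; evaluation: per-well B score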
TRPC6 inh = mouse TRPC6 channel inhibition; HEK293-TRPC6, membrane potential dye, ACh-evoked depolarization; stronger effect = lower value; B-score at 10 µM; 310,000 tested, 1.1% active;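 active = B-score under library mean minus 3 SD, initial fluorescence not abnormally high, positive integrated signal ratio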;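 note: B-score derived from integrated fluorescence ratio over the kinetic read; more negative B-score means stronger inhibition of depolarization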
TRPC4 PAM = allosterically enhances the mouse TRPC4 cation channel | B-score at 10 µM | HEK293 TRPC4beta/mu-opioid, DAMGO EC20, Fluo-4 Ca2+ flux; stronger effect = higher value | 310,000 tested, 0.42% active;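 active = B-score of calcium response area above 5 SD of library B-scores, with initial fluorescence ratio within 5 SD of library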;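 note: B-score of integrated fluorescence ratio over time as area under calcium response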
TRPC6 activator = activators of mouse TRPC6 channel; B-score at 10 µM; HEK293-TRPC6 membrane potential dye fluorescence; stronger effect = higher value; Q61143; 310,000 tested, 0.13% active;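 active = B-score of the integrated fluorescence ratio above library mean plus 3 SD, and starting fluorescence ratio within library mean plus 5 SD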;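 note: higher score means more depolarization so channel activation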
TRPC4 agonist = TRPC4 (mouse) channel activation; Q9QUQ5; HEK293 TRPC4beta/mu-opioid, Fluo4 calcium fluorescence; stronger effect = higher value; B-score at 10 µM; 310,000 tested, 0.49% active; AID 2237;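 active = B-score above 5 SD of library B-scores, and initial fluorescence ratio not above library mean plus 5 SD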;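 note: positive B-score marks a calcium rise read as TRPC4 activation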
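Assay system: HEK293 cells stably co-expressing mouse TRPC4beta and mu-opioid receptor / Timing: Fluo4 dye loading 45 min at room temperature, 110 s recording / Signal: Fluo4 calcium-sensitive dye fluorescence, kinetic, 1 Hz baseline / Read-out: integrated baseline-normalised fluorescence ratio, converted to per-well B score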
TRPC4 spec 2 = second selectivity test of TRPC6 inhibitors: effect on mouse TRPC4 | shares compounds with TRPC6 inh | HEK293 TRPC4/MOR, membrane potential dye fluorescence; channel activated by saturating DAMGO dose | inhibition, % at 10 µM | 920 tested, 42% active | AID 2776;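 active = compounds whose fluorescence signal differed from control wells by over 3 SD, either direction, in both duplicate plates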
TRPC4 spec = mouse TRPC4 off-target activity of TRPC6 inhibitors; shares compounds with TRPC6 inh; HEK293 TRPC4/mu-opioid, membrane potential fluorescence; activity change, negative = inhibition, % at 10 µM; 920 tested, 61% active;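 active = rise or fall in signal beyond 3 SD of buffer-only wells in both replicate plates, either sign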;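 note: integrated kinetic ratio of fluorescence range over baseline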
HEK293 MPD ctr 2-1 = parental HEK293 nonspecific activity of TRPC6 inhibitors, second screen; shares compounds with TRPC6 inh; 920 tested, 31% active; parental HEK293 membrane potential dye fluorescence; maximal acetylcholine challenge after compound addition; signal change vs control, % at 10 µM;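 active = membrane potential signal moving either way by over 3 SD of the maximum-effect control, in both duplicate plates, meaning non-specific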
HEK293 MPD ctr-1 = checks TRPC6 inhibitor effects in parental HEK293 cells | parental HEK293 membrane potential dye fluorescence | membrane potential signal change, % at 10 µM | AID 2780 | shares compounds with TRPC6 inh | 920 tested, 60% active;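 active = membrane potential signal shifting up or down by more than 3 SD of buffer-only wells, on both duplicate plates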
HEK293 MPD ctr-2 = parental HEK293 nonspecific activity of TRPC6 modulators; shares compounds with TRPC6 inh; membrane potential dye fluorescence; membrane potential signal change, % at 10 µM; 2,400 tested, 51% active; AID 488924;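 active = membrane potential signal moves up or down beyond 5 SD from buffer-only wells, on both duplicate plates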
HEK293 MPD ctr 2-2 = second check of TRPC6 modulator effects in parental HEK293 cells. AID 488926. inhibition, % at 10 µM. 2,400 tested, 14% active. membrane potential dye fluorescence; after compound, maximal acetylcholine stimulation. shares compounds with TRPC6 inh;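 active = membrane potential signal drops by more than 5 SD from the mean control signal, in both duplicate plates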;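 note: plate controls were acetylcholine ECmax control wells for no effect and buffer only wells for full effect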
TRPC4 ctr mod = selectivity of TRPC6 modulators against mouse TRPC4. shares compounds with TRPC6 inh. HEK293 TRPC4/mu-opioid, membrane potential fluorescence. percent change from control (negative = decrease, positive = increase), % at 10 µM. 2,400 tested, 69% active;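 active = membrane potential signal moved up or down beyond 5 SD of buffer control wells, in both duplicate plates, actives on both sides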;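 note: plate controls were assay buffer wells for no effect and DAMGO maximal-effect wells for full effect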
TRPC4/MOR inh 2 = second check of whether TRPC6 modulators also affect mouse TRPC4. shares compounds with TRPC6 inh. HEK293 TRPC4/mu-opioid, membrane potential dye fluorescence; stimulated with maximal-effect DAMGO. inhibition, % at 10 µM. 2,400 tested, 55% active. AID 488928;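 active = drop in membrane potential signal beyond 5 SD of the control wells in both duplicate plates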;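 note: TRPC4 counter screen for TRPC6 hits run under conditions tuned for TRPC6 not TRPC4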
TRPC6 inh conf = confirmation of mouse TRPC6 inhibitors; shares compounds with TRPC6 inh; HEK293-TRPC6, membrane potential dye, ACh-evoked depolarization; inhibition, % at 10 µM; 3,300 tested, 43% active;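 active = fluorescence ratio falls more than 5 SD below the full-stimulation control mean, in both duplicate runs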;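 note: integrated fluorescence ratio of peak minus minimum over baseline after agonist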
TRPC6 act confirm = mouse TRPC6 activator confirmation | 2,800 tested, 11% active | activation, % at 10 µM | HEK293-TRPC6 membrane potential dye fluorescence, FDSS | shares compounds with TRPC6 inh;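 active = ratio signal rise beyond 5 SD above unstimulated control wells' mean, seen in both duplicate runs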;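 note: plate controls were buffer EC0 wells for no effect and acetylcholine ECmax response for full effect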
Active calls of the source: *; i = inactive; nt = no result shown. A selection: hits, their analogues and other compounds. The true share with any hit is near 2.3%.

SMILES	TRPC4 inh	TRPC6 inh	TRPC4 PAM	TRPC6 activator	TRPC4 agonist	TRPC6 inh conf	TRPC6 act confirm	others
Cc1c(C)n(Cc2ccccc2)c2ccc(C(=O)NCCN3CCOCC3)cc12	i	i	i	i	i	nt	nt
CCCCN1C(=S)SC(C)(C)C1/[N+]([O-])=C/c1cccnc1 (stereo not drawn)	i	-6.6*	i	i	i	57%*	nt	TRPC4 spec 2=i;TRPC4 spec=i;HEK293 MPD ctr 2-1=i;HEK293 MPD ctr-1=i
CC12C(=O)N(c3ccc(C(=O)N4CCOCC4)cc3)C(=O)C1C1c3ccccc3C2c2ccccc21 (stereo not drawn)	i	i	i	i	i	nt	nt
CN(CC(=O)Nc1ccc(Cl)c(C(F)(F)F)c1)C(=O)Cc1c[nH]c2ccccc12	i	-5.7*	i	i	i	58%*	i	HEK293 MPD ctr-2=i;HEK293 MPD ctr 2-2=i;TRPC4 ctr mod=-11%*;TRPC4/MOR inh 2=48%*
CSc1ccc(CN2CCCN(C)CC2)cc1	i	i	i	i	i	nt	nt
N#Cc1ccc(OCc2noc(-c3ccsc3)n2)cc1	i	i	i	i	i	nt	nt
COc1ccc(-n2c(-c3ccc(Br)cc3)c[n+]3c2CCc2ccccc2-3)cc1	i	-5.3*	i	i	i	i	i	HEK293 MPD ctr-2=-150%*;HEK293 MPD ctr 2-2=i;TRPC4 ctr mod=18%*;TRPC4/MOR inh 2=62%*
Cc1[nH]c2ccccc2c1C(=O)NS(=O)(=O)Nc1ccc(Cl)cc1	i	i	i	i	i	nt	nt
COC(=O)c1ccc(N2CN=C(c3ccc(C)cc3)NC2=S)cc1	i	i	i	i	i	nt	nt
Cc1oc(-c2ccccc2F)nc1CS(=O)CC(=O)NC1CC1 (stereo not drawn)	i	i	i	i	i	nt	nt
Cc1ccc(OCC(=O)NC(=S)Nc2ccc(Br)cn2)cc1	i	i	i	i	i	nt	nt
Cc1ccc(-c2c[n+]3c(n2-c2ccccc2)SCC3)cc1	i	-5.4*	i	i	i	i	i	HEK293 MPD ctr-2=i;HEK293 MPD ctr 2-2=i;TRPC4 ctr mod=-11%*;TRPC4/MOR inh 2=i
CCC(=O)N1N=C(c2ccc(NS(C)(=O)=O)cc2)CC1c1ccc(N(C)C)cc1 (stereo not drawn)	i	i	i	i	i	nt	nt
O=C(Nc1cccc(Br)c1)c1ccc(Cl)c(S(=O)(=O)N2CCOCC2)c1	i	i	i	i	i	nt	nt
NS(=O)(=O)c1ccc(CNC(=O)c2ccccc2SCC(=O)N2CCCC2)cc1	i	i	i	i	i	nt	nt
c1csc(-c2nn3c(C4COc5ccccc5O4)nnc3s2)c1 (stereo not drawn)	i	-12*	i	i	i	i	i	HEK293 MPD ctr-2=i;HEK293 MPD ctr 2-2=i;TRPC4 ctr mod=i;TRPC4/MOR inh 2=i
CC(C)c1cc(=O)oc2c3c4c(cc12)CCCN4CCC3	i	-5.2*	i	i	i	i	i	HEK293 MPD ctr-2=640%*;HEK293 MPD ctr 2-2=i;TRPC4 ctr mod=-127%*;TRPC4/MOR inh 2=39%*
COc1ccc(CCn2c(SCCN3CCCCC3)nc3ccccc3c2=O)cc1OC	i	-9.2*	i	i	i	59%*	i	TRPC4 spec 2=36%*;TRPC4 spec=-13%*;HEK293 MPD ctr 2-1=i;HEK293 MPD ctr-1=-153%*
C=CCOc1ccc(Cl)cc1CNC1CCCC1	-6*	-7.3*	i	i	i	72%*	nt	HEK293 MPD ctr-2=321%*;HEK293 MPD ctr 2-2=83%*;TRPC4 ctr mod=76%*;TRPC4/MOR inh 2=91%*
O=C(COC(=O)c1cc[n+]([O-])cc1)Nc1ccc(Cl)cc1[N+](=O)[O-]	i	-6*	i	i	i	i	i	HEK293 MPD ctr-2=-168%*;HEK293 MPD ctr 2-2=i;TRPC4 ctr mod=-36%*;TRPC4/MOR inh 2=i
Cc1c(O)c(CN2CCCCC2)cc2c1oc(=O)c1ccccc12	i	i	i	i	i	nt	nt
CC(NC(=O)c1cc(Br)ccc1Br)c1ccccc1 (stereo not drawn)	i	i	i	i	i	nt	nt
COc1ccc2c(OC)c3ccoc3nc2c1OC	i	-5.6*	i	i	i	i	nt	HEK293 MPD ctr-2=i;HEK293 MPD ctr 2-2=i;TRPC4 ctr mod=i;TRPC4/MOR inh 2=i
COc1cc(/C=C(\C#N)C(=O)c2c[nH]c3ccccc23)cc(OC)c1O	i	i	i	24*	i	i	88%*	HEK293 MPD ctr-2=256%*;HEK293 MPD ctr 2-2=i;TRPC4 ctr mod=72%*;TRPC4/MOR inh 2=i
COc1cc2c(cc1OC)CN(C(=O)c1ccc3[nH]c(C)c(C)c3c1)CC2	i	i	i	i	i	nt	nt
Cc1cc(N2CCC(C)CC2)nc2cccc(O)c12	-6*	-8.4*	i	i	i	i	i	HEK293 MPD ctr-2=-139%*;HEK293 MPD ctr 2-2=i;TRPC4 ctr mod=-30%*;TRPC4/MOR inh 2=86%*
COc1ccc(C(C)n2c(C)c3c(C)nnc(C)c3c2C)cc1 (stereo not drawn)	i	-8.1*	i	i	i	i	i	HEK293 MPD ctr-2=-220%*;HEK293 MPD ctr 2-2=i;TRPC4 ctr mod=-30%*;TRPC4/MOR inh 2=65%*
Nc1ccc(N=Nc2ccccc2O)c(N)c1	i	-6.5*	i	i	i	i	i	HEK293 MPD ctr-2=-174%*;HEK293 MPD ctr 2-2=i;TRPC4 ctr mod=28%*;TRPC4/MOR inh 2=98%*
COCCCNC(=O)c1cc2c(-c3cccc(OC)c3)nn(C)c2s1	i	i	i	i	i	nt	nt
